Hits are enriched below; roughly 1.4% of the tested compounds scored in any of these assays.
Neddylation inh – inhibitors of cullin neddylation, primary screen, biochemical, TR-FRET, uHTS, NAE and Ubc12; NEDD8-conjugating enzyme Ubc12 (Homo sapiens) + NEDD8-activating enzyme E1 regulatory …; inhibition, % at 25 µM; hit rate 0.58% among 360,000; AID 651699, 2012; in the data active = inhibition above about 36%
UCH37 DUB inh – inhibitors of human UCH37 deubiquitinase, primary screen, biochemical, Ub-AMC cleavage, fluorescence; purified proteasome/UCH37; hit rate 0.33% among 330,000; inhibition, % (test concentration not listed); AID 588478, 2011; Ubiquitin carboxyl-terminal hydrolase isozyme L5 (Homo sapiens), Q9Y5K5;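 active = mean inhibition over replicate wells above about 20%, limit read from the data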;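 note: 0% = compound-free wells with enzyme and 100% = wells lacking proteasome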
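Material: Human UCH37 enzyme supplied as purified proteasome complex | Schedule: 30 min preincubation with enzyme, 25 min cleavage at room temperature | Detection: AMC fluorescence 355/460 nm | Measure: % inhibition of Ub-AMC cleavage fluorescence | Controls: Wells without proteasome as full block, compound-free enzyme plus substrate as uninhibited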
SUMO HTRF inh – inhibitors of in vitro SUMOylation cascade, primary screen, biochemical, HTRF, uHTS; HTRF SUMOylation assay, SAE1/SAE2 + UBC9; inhibition, % at 35 µM; hit rate 0.36% among 290,000; in the data active = inhibition above about 50%, passing the limit was not always enough
Target sequence (P63279 whole entry, looked up): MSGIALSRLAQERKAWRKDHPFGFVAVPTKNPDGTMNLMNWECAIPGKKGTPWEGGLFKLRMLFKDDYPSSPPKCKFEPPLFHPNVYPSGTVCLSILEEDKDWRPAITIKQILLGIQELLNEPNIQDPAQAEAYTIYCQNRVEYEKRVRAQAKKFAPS
Fh CTSL1 inh – Fasciola hepatica cathepsin L1 inhibitors, primary screen, counter-screen for PFM18AAP inhibitor project, biochemical, QFRET, fluorogenic peptide substrate; recombinant F. hepatica cathepsin L1, Z-Leu-Arg-MCA fluorescence; inhibition, % at 5.96 µM; hit rate 0.49% among 300,000;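 active = inhibition above the mean of all tested compounds plus 3 SD, set per screening campaign, cut at about 17% in these data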;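 note: 0% = plate median of test compound wells and 100% = 1 µM Z-Phe-Ala-diazomethylketone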
Neddyl conf – blockade of NEDD8 conjugation to cullin – biochemical, TR-FRET, single concentration, confirmation | TR-FRET cullin neddylation biochemical assay | hit rate 13% among 1,800 | shares compounds with Neddylation inh | calls only at 25 µM; in the data active = inhibition above about 40%;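 note: neddylation substrate is the cullin 1 ring ligase complex with SKP2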
Numbers without * were called inactive; i = inactive; · = not tested or not shown; + = active, no number.

SMILES	Neddylation inh	UCH37 DUB inh	SUMO HTRF inh	Fh CTSL1 inh	Neddyl conf
COCCN(C(=O)CCC(=O)Nc1cc(C)on1)C(C(=O)NC1CCCC1)c1ccccc1C (stereo not given)	6	4	7	2	·
COc1cc2cc(CN(CCCN3CCOCC3)C(=O)Nc3ccccc3F)c(=O)[nH]c2cc1OC	40*	-117	7	1	i
NC(=O)NC(=O)CSc1nc(-c2ccccc2)c(-c2ccccc2)n1CC1CCCO1 (stereo not given)	-5	4	21	20*	·
CCOC(=O)Cn1nc(/C=C/c2ccc(C(C)C)cc2)ccc1=O	49*	-29	7	3	·
COC(=O)/C(=C/c1ccco1)NC(=O)c1ccccc1	-2	8	-7	2	·
Cc1ccc(-n2nc(C)c(/C=N/n3c(C)n[nH]c3=S)c2Cl)cc1	46*	·	8	5	i
C[C@H](O)[C@@H]1C(=O)N2CCc3c([nH]c4ccccc34)[C@@H]2C[C@@H]1N(C)Cc1ccc(Cl)cc1	44*	·	·	·	i
COc1cc(C=Nn2nnnc2N)ccc1OCC#N	·	-4	·	·	·
COc1ccc(CSCC(=O)N/N=C/c2ccccc2O)cc1	39*	·	17	4	i
O=C(CSc1ncn[nH]1)N1N=C2/C(=C/c3ccccc3)CCCC2C1c1ccccc1 (stereo not given)	38	-8	-9	-2	·
COc1cccc(/C=C/C(=O)N2CCN(S(=O)(=O)c3ccccc3)CC2)c1	41*	·	·	·	i
CC(C)(C)NC(=O)C(c1ccnc2ccccc12)n1c(=O)c(-c2ccccc2)nc2ccccc21 (stereo not given)	45*	·	·	·	i
O=C(O)CNS(=O)(=O)c1ccc2[nH]c(=O)c(=O)[nH]c2c1	40*	-11	9	1	i
CCN(CC)CC(=O)NN=C(c1ccccc1)c1ccccc1	5	3	20	0	·
Cc1ccn2c(=O)c(C(=O)NCCCN3CCCCC3C)c(O)nc2c1 (stereo not given)	45*	-45	11	0	i
CC(C)C(=O)Nc1ccccc1C(=O)NN=Cc1ccc([N+](=O)[O-])cc1	·	7	·	·	·
COc1ccc(C=NNC(=O)CCOc2ccccc2C)cc1OC	·	3	·	·	·
O=C(c1cc2nc(-c3ccccc3)cc(C(F)(F)F)n2n1)N1CCCC1	41*	-94	·	·	i
COc1ccc(N(CC(=O)NN=Cc2cccnc2)S(=O)(=O)c2ccccc2)c(OC)c1	·	0	·	·	·
C=CCn1c(=N)c(S(=O)(=O)c2ccc(C)c(C)c2)cc2c(=O)n3ccccc3nc21	47*	-159	8	-4	i
CC(C)N(Cc1ccccc1)C(=O)C1CCN(c2ncnc3c2nc2n3CCCCC2)CC1	-11	2	12	2	·
CC1CCCC(C)N1N=Cc1ccc(C(=O)O)cc1 (stereo not given)	·	2	·	·	·
CCOc1ccc(S(=O)(=O)Nc2ccccc2C(=O)NCc2ccco2)cc1	45*	0	-4	0	i
C/C(=N/NC(=O)c1cc2ccccc2cc1O)c1ccco1	21	·	-15	-1	·
Fc1ccc(C2=NOC(c3nnc(-c4ccccc4)o3)C2)cc1 (stereo not given)	-9	2	-25	6	·
SMILES	Neddylation inh	UCH37 DUB inh	SUMO HTRF inh	Fh CTSL1 inh	Neddyl conf
O=C(Nc1nnc(-c2ccc(F)cc2)s1)Nc1ccccc1F	-45	3	34	-7	·
CN(C)c1cccc(C(=O)OCC(=O)Nc2ccccc2-c2ccccc2)c1	40*	-91	2	1	i
COC(=O)c1cc(NCc2ccccc2F)ccc1N1CCOCC1	32	-22	17	2	·
COC(=O)c1sccc1NC(=O)/C=C/c1ccc(Cl)cc1Cl	41*	1	5	2	i
Cc1ccc(NS(=O)(=O)c2cc(NC(=O)c3ccc4c(c3)NC(=O)CS4)ccc2Cl)c(C)c1	48*	1	-3	-4	i
CCCNC(=O)c1cc2c3ccccc3n(C)c2s1	6	-3	28	8	·
Cc1ccc(-c2c(C(=O)N/N=C/c3ccc(OC(C)C)cc3)nnn2-c2nonc2N)cc1	45*	·	·	-2	i
COc1cc(/C=N/n2c(SC)nnc(C(C)(C)C)c2=O)ccc1O	-1	·	-9	3	·
COc1ccc(/C=N/NC(=O)c2nn(-c3ccc(Cl)cc3)c(=O)c3c(N)scc23)cc1	-13	·	25	9	·
O=C(COC(=O)CNC(=O)c1ccc(Cl)c([N+](=O)[O-])c1)NNC(=O)c1cccs1	-27	4	·	9	·
CCn1cc(C(=O)O)c(=O)c2cc(F)c(N3CCN(C(=O)Nc4ccccc4)CC3)cc21	53*	-46	14	5	i
CC(=NNC(=O)CCC1C(=O)NN=C1C)c1ccc([N+](=O)[O-])cc1 (stereo not given)	·	5	·	·	·
